ChEMBL document CHEMBL3352510, “Anti-Inflammatory Spirostanol and Furostanol Saponins from Solanum macaonense” (J Nat Prod, 2014)
pIC50: −log10 of the molar value. Calls of active or inactive are those of the source. The calls are words filed in the database; no cut-off is given here.

Legend:
Neutrophil [1] = assay: Inhibition of FMLP/CB-stimulated superoxide production in human neutrophils preincubated for 5 mins before FMLP/CB treatment by spectrophotometry; assay type: functional, cell-based
Procedure, shortened: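 Neutrophils equilibrated with ferricytochrome c (0.5 mg/mL) and 1 mM Ca2+ at 37 °C for 2 min, treated with compound for 5 min, primed with cytochalasin B (1 μg/mL) for 3 min, then stimulated with FMLP 100 nM for 10 min. IC50 given as mean ± SEM, n = 3 or 4. Diphenyleneiodonium as positive control.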

RBL-2H3 = assay: Anti-inflammatory activity in rat RBL2H3 cells assessed as inhibition of beta-hexosaminidase release at 1 to 64 uM after 48 hrs by degranulation assay relative to control; assay type: functional, cell-based
Procedure, shortened: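 RBL-2H3 cells grown in DMEM/F12 with 10% FBS, seeded at 10^4 cells/well, exposed to compound (0, 1, 4, 16, 64 μM) for 48 h. Sensitized overnight with anti-DNP IgE ([…]), washed in Tyrode's buffer, then challenged with DNP-BSA (0.1 μg/mL) for 1 h. Reaction stopped on ice. Supernatant incubated 1 h with p-nitrophenyl-N-acetyl-D-glucosaminide (0.1 M, citrate buffer), stopped with bicarbonate, read at 405 nm. Release % = (sample − background)/(total lysate − background) × 100. Dexamethasone 100 nM as positive control.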

[2] = Cytotoxicity against human neutrophils assessed as reduction in cell viability up to 10 uM by LDH release assay; assay type: cell-based; conditions: neutrophil
Procedure, shortened: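 Neutrophils held in Ca2+-free HBSS, pH 7.4, at 4 °C before use. Compounds tested up to 10 μM. Membrane damage scored as LDH in cell-free medium, expressed as a percentage of total LDH release.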

[3] = Cytotoxicity against rat RBL2H3 cells assessed as reduction in cell viability by MTT assay; assay type: cell-based; conditions: rbl-2h3
Procedure, shortened: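 Viability of RBL-2H3 cells by MTT, run alongside the degranulation assay. Cells cultured in DMEM/F12 with 10% FBS and exposed to compound at 0–64 μM.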

Neutrophil [4] = assay: Inhibition of FMLP/CB-stimulated elastase release in human neutrophils preincubated for 5 mins before FMLP/CB treatment using MeO-Suc-Ala-Ala-Pro-Val-pnitroanilide by spectrophotometry; assay type: functional, cell-based
Procedure, shortened: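 Neutrophils, after hypotonic lysis of erythrocytes, kept in Ca2+-free HBSS pH 7.4. Equilibrated 2 min at 37 °C with MeO-Suc-Ala-Ala-Pro-Val-p-nitroanilide (100 μM), given compound for 5 min, then activated with FMLP 100 nM plus cytochalasin B 0.5 μg/mL. Absorbance at 405 nm tracked continuously and expressed as percent of drug-free activated control. IC50 reported as mean ± SEM, n = 3 or 4. Sivelestat as positive control.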

[5] = Antidegranulation activity in rat RBL2H3 cells assessed as inhibition of DNP-BSA-stimulated beta-hexosaminidase release

| Compound | pIC50 (Neutrophil [1]) | pIC50 (Neutrophil [4]) | also measured |
| --- | --- | --- | --- |
| c1ccc2c(c1)[I+]c1ccccc1-2 [DIPHENYLENEIODONIUM] | 6.10 |  |  |
| C[C@@H]1CC[C@@]2(OC1)O[C@H]1C[C@H]3[C@@H]4C[C@H](O)[C@H]5C[C@@H](O[C@@H]6O[C@H](CO)[C@@H](O[C@H]7O[C@@H](C)[C@H](O)[C@@H](O)[C@H]7O)[C@H](O)[C@H]6O[C@H]6O[C@@H](C)[C@H](O)[C@@H](O)[C@H]6O)CC[C@]5(C)[C@H]4CC[C@]3(C)[C@H]1[C@@H]2C | < 5.00 |  |  |
| C[C@@H]1CC[C@@]2(OC1)O[C@H]1C[C@H]3[C@@H]4C[C@H](O[C@@H]5OC[C@@H](O)[C@H](O[C@@H]6OC[C@@H](O)[C@H](O)[C@H]6O)[C@H]5O)[C@H]5C[C@@H](O)CC[C@]5(C)[C@H]4CC[C@]3(C)[C@H]1[C@@H]2C | < 5.00 | 5.38 | Activity (RBL-2H3): inactive; Activity [2]: Non-toxic; Activity [3]: Active |
| C[C@@H]1CC[C@@]2(OC1)O[C@H]1C[C@H]3[C@@H]4C[C@H](O[C@@H]5O[C@H](C)[C@@H](O)[C@H](O)[C@H]5O)[C@H]5C[C@@H](O[C@@H]6O[C@H](CO)[C@@H](O)[C@H](O)[C@H]6O)CC[C@]5(C)[C@H]4CC[C@]3(C)[C@H]1[C@@H]2C | < 5.00 |  |  |
| C[C@@H]1CC[C@@]2(OC1)O[C@H]1C[C@H]3[C@@H]4C[C@H](O[C@@H]5OC[C@@H](O)[C@H](O)[C@H]5O)[C@H]5C[C@@H](O)CC[C@]5(C)[C@H]4CC[C@]3(C)[C@H]1[C@@H]2C | 5.12 | 5.36 | Activity [2]: Non-toxic |
| C[C@@H]1CC[C@@]2(OC1)O[C@H]1C[C@H]3[C@@H]4C[C@H](O[C@@H]5O[C@H](C)[C@@H](O)[C@H](O[C@@H]6OC[C@@H](O)[C@H](O)[C@H]6O)[C@H]5O)[C@H]5CC(=O)CC[C@]5(C)[C@H]4CC[C@]3(C)[C@H]1[C@@H]2C | < 5.00 | 5.49 | Activity (RBL-2H3): inactive; Activity [2]: Non-toxic; inhibition of degranulation [5]: > 90% |
| C[C@@H]1CC[C@@]2(OC1)O[C@H]1C[C@H]3[C@@H]4C[C@H](O[C@@H]5O[C@H](CO)[C@@H](O)[C@H](O)[C@H]5O)[C@H]5C[C@@H](O)CC[C@]5(C)[C@H]4CC[C@]3(C)[C@H]1[C@@H]2C | < 5.00 |  |  |
| C[C@@H]1CC[C@@]2(OC1)O[C@H]1C[C@H]3[C@@H]4C[C@H](O)[C@H]5C[C@@H](O)CC[C@]5(C)[C@H]4CC[C@]3(C)[C@H]1[C@@H]2C [CHLOROGENIN] | 5.21 | < 5.00 |  |
| C[C@@H]1CC[C@@]2(OC1)O[C@H]1C[C@H]3[C@@H]4C[C@H](O[C@@H]5O[C@H](C)[C@@H](O)[C@H](O[C@@H]6OC[C@@H](O)[C@H](O)[C@H]6O)[C@H]5O)[C@H]5C[C@@H](O)CC[C@]5(C)[C@H]4CC[C@]3(C)[C@H]1[C@@H]2C | 5.40 | 6.00 |  |
| C[C@H](CC[C@@]1(O)O[C@H]2C[C@H]3[C@@H]4C[C@H](O)[C@H]5C[C@@H](O[C@@H]6O[C@H](CO)[C@@H](O)[C@H](O)[C@H]6O)CC[C@]5(C)[C@H]4CC[C@]3(C)[C@H]2[C@@H]1C)CO[C@@H]1O[C@H](CO)[C@@H](O)[C@H](O)[C@H]1O | < 5.00 |  |  |
| C[C@@H]1CC[C@@]2(OC1)O[C@H]1C[C@H]3[C@@H]4C[C@H](O[C@@H]5O[C@H](C)[C@@H](O)[C@H](O)[C@H]5O)[C@H]5C[C@@H](O)CC[C@]5(C)[C@H]4CC[C@]3(C)[C@H]1[C@@H]2C | 5.15 | 5.43 | Activity [2]: Non-toxic |
| CC(C)(C)C(=O)Oc1ccc(S(=O)(=O)Nc2ccccc2C(=O)NCC(=O)O)cc1 [SIVELESTAT] |  | 4.30 |  |

More lines, main results first:

| pIC50 (Neutrophil [1]) | pIC50 (Neutrophil [4]) | Compound | also measured |
| --- | --- | --- | --- |
| < 5.00 |  | CC1=C(C(O)C[C@@H](C)CO[C@@H]2O[C@H](CO)[C@@H](O)[C@H](O)[C@H]2O)O[C@H]2C[C@H]3[C@@H]4C[C@H](O[C@@H]5O[C@H](C)[C@@H](O)[C@H](O[C@@H]6OC[C@@H](O)[C@H](O)[C@H]6O)[C@H]5O)[C@H]5C[C@@H](O)CC[C@]5(C)[C@H]4CC[C@]3(C)[C@@H]12 (stereo partly specified) |  |
| < 5.00 |  | CO[C@]1(CC[C@@H](C)CO[C@@H]2O[C@H](CO)[C@@H](O)[C@H](O)[C@H]2O)O[C@H]2C[C@H]3[C@@H]4C[C@H](O[C@@H]5O[C@H](C)[C@@H](O)[C@H](O[C@@H]6OC[C@@H](O)[C@H](O)[C@H]6O)[C@H]5O)[C@H]5C[C@@H](O)CC[C@]5(C)[C@H]4CC[C@]3(C)[C@H]2[C@@H]1C |  |
| < 5.00 |  | CO[C@]1(CC[C@@H](C)CO[C@@H]2O[C@H](CO)[C@@H](O)[C@H](O)[C@H]2O)O[C@H]2C[C@H]3[C@@H]4C[C@H](O[C@@H]5OC[C@@H](O)[C@H](O[C@@H]6OC[C@@H](O)[C@H](O)[C@H]6O)[C@H]5O)[C@H]5C[C@@H](O)CC[C@]5(C)[C@H]4CC[C@]3(C)[C@H]2[C@@H]1C |  |
| < 5.00 |  | CO[C@]1(CC[C@@H](C)CO[C@@H]2O[C@H](CO)[C@@H](O)[C@H](O)[C@H]2O)O[C@H]2C[C@H]3[C@@H]4C[C@H](O[C@@H]5O[C@H](C)[C@@H](O)[C@H](O[C@@H]6OC[C@@H](O)[C@H](O)[C@H]6O)[C@H]5O)[C@H]5CC(=O)CC[C@]5(C)[C@H]4CC[C@]3(C)[C@H]2[C@@H]1C |  |
| < 5.00 |  | CC1=C(CC[C@@H](C)CO[C@@H]2O[C@H](CO)[C@@H](O)[C@H](O)[C@H]2O)O[C@H]2C[C@H]3[C@@H]4C[C@H](O[C@@H]5O[C@H](C)[C@@H](O)[C@H](O[C@@H]6OC[C@@H](O)[C@H](O)[C@H]6O)[C@H]5O)[C@H]5C[C@@H](O)CC[C@]5(C)[C@H]4CC[C@]3(C)[C@@H]12 |  |
| < 5.00 |  | C[C@H]1CO[C@@]2(O[C@H]3C[C@H]4[C@@H]5C[C@H](O[C@@H]6O[C@H](C)[C@@H](O)[C@H](O[C@@H]7OC[C@@H](O)[C@H](O)[C@H]7O)[C@H]6O)[C@H]6C[C@@H](O)CC[C@]6(C)[C@H]5CC[C@]4(C)[C@H]3[C@@H]2C)[C@@H](O)C1 |  |
| < 5.00 |  | C[C@H](CC[C@@]1(O)O[C@H]2C[C@H]3[C@@H]4C[C@H](O[C@@H]5O[C@H](C)[C@@H](O)[C@H](O)[C@H]5O)[C@H]5C[C@@H](O[C@@H]6O[C@H](CO)[C@@H](O)[C@H](O)[C@H]6O)CC[C@]5(C)[C@H]4CC[C@]3(C)[C@H]2[C@@H]1C)CO[C@@H]1O[C@H](CO)[C@@H](O)[C@H](O)[C@H]1O |  |
| < 5.00 |  | C[C@H](CC[C@@]1(O)O[C@H]2C[C@H]3[C@@H]4C[C@H](O[C@@H]5O[C@H](C)[C@@H](O)[C@H](O[C@@H]6OC[C@@H](O)[C@H](O)[C@H]6O)[C@H]5O)[C@H]5C[C@@H](O)CC[C@]5(C)[C@H]4CC[C@]3(C)[C@H]2[C@@H]1C)CO[C@@H]1O[C@H](CO)[C@@H](O)[C@H](O)[C@H]1O |  |
| < 5.00 |  | C[C@H](C/C=C1/O[C@H]2C[C@H]3[C@@H]4C[C@H](O[C@@H]5O[C@H](C)[C@@H](O)[C@H](O[C@@H]6OC[C@@H](O)[C@H](O)[C@H]6O)[C@H]5O)[C@H]5C[C@@H](O)CC[C@]5(C)[C@H]4CC[C@]3(C)[C@H]2[C@@]1(C)O)CO[C@@H]1O[C@H](CO)[C@@H](O)[C@H](O)[C@H]1O |  |
| < 5.00 |  | C[C@H](CC[C@@]1(O)O[C@H]2C[C@H]3[C@@H]4C[C@H](O)[C@H]5C[C@@H](O[C@@H]6O[C@H](CO)[C@@H](O)[C@H](O)[C@H]6O[C@@H]6O[C@@H](C)[C@H](O)[C@@H](O)[C@H]6O)CC[C@]5(C)[C@H]4CC[C@]3(C)[C@H]2[C@@H]1C)CO[C@@H]1O[C@H](CO)[C@@H](O)[C@H](O)[C@H]1O |  |
